INS promoter inh = TRM-6 insulin promoter activity inhibition | 130,000 tested, 0.9% active | inhibition, % at 2 µM | TRM-6 cells (human fetal islet line), insulin promoter-eGFP reporter, imaging; reporter expression induced with tamoxifen;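 active means inhibition above the mean plus 3 SD, with well images judged a real hit on visual review, cut at about 60% in these data, passing the limit was not always enough; inconclusive means inhibition over the cutoff but images rejected on review; inactive means inhibition not above the cutoff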
bCat nuc transl = beta-catenin nuclear translocation modulation. HeLa beta-catenin nuclear translocation, immunofluorescence imaging. nuclear translocation activity, % at 5 µM. 190,000 tested, 0.3% active. AID 1665;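 active means nuclear translocation activity above 50% at 5 µM, with a well cell count of 50 or more; inconclusive means wells under 50 cells across six images, flagged as toxic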;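 further: per-cell ratio of nuclear to cytoplasmic median beta-catenin stain intensity; plate controls were DMSO negative control for no effect and GSK-3 inhibitor IX positive control for full effect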
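Test system: human HeLa cells, endogenous beta-catenin. Times: 24 h compound exposure, 37°C. Measured by: beta-catenin immunofluorescence imaging with DAPI.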
HSV replic up = increases HSV replication in cells; maximum fold increase; AID 1956; HSV replication augmentation in cells, fold increase; 220,000 tested, 0.005% active; in the data active means maximum fold increase above about 1.5; inconclusive means no clear call, values can overlap the other calls; tested in PC3 cells
MT stabilize HCS = microtubule stabilizers in HeLa cells | HeLa tubulin immunostaining HCS, 24 h; share of cells brighter than vehicle mean+2SD | % tubulin-high responders, % at 10 µM | 200,000 tested, 0.83% active | AID 2205;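 active means plate Z-score above 3 for both tubulin-high and condensed-nucleus cell shares, with cell loss under 80%, at 10 µM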;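 further: anti alpha tubulin signal scored within the nucleus-defined area of each cell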
ROMK primary = human ROMK K+ channel modulation, primary screen; P48048; Tet-inducible ROMK, thallium flux fluorescence; actives lie on both sides; B-score at 10 µM; 130,000 tested, 2% active; AID 1918;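 active means signal ratio slope over the read window, or its plate-corrected B-score, at least 3 SD from the plate mean, either direction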;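 further: B-score of the F/F0 ratio slope over 7 to 12 s after thallium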
Target sequence (P48048 whole entry, looked up): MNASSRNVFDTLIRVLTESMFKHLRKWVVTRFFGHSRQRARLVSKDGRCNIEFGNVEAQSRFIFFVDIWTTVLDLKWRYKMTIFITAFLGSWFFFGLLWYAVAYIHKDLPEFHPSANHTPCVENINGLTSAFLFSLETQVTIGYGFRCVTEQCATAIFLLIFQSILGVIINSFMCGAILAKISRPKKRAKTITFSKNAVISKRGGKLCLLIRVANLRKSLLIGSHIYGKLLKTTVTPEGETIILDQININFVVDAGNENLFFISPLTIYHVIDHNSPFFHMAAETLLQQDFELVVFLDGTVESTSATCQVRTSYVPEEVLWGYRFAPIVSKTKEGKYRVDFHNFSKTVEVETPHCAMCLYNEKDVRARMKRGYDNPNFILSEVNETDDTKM
ROMK hit retest = retested hit modulating human ROMK potassium channel; normalized thallium flux (F/F0 slope) at 10 µM; 3,000 tested, 54% active; AID 1917; ROMK thallium flux, fluorescence ratio; active compounds read low; shares compounds with ROMK primary;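 active means Flux at 10 µM at least 3 SD below or above vehicle control mean in one or both replicates; inconclusive means no clear call, values can overlap the other calls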
The depositor's hits bear a star; i = inactive; ? = inconclusive; / = no result shown. Most compounds without a hit are left out; they make up all but 2.4% or so of the library.

SMILES | INS promoter inh | bCat nuc transl | HSV replic up | MT stabilize HCS | ROMK primary | ROMK hit retest
O=C(CSCc1ccc(Br)cc1)NCc1ccccn1 | / | 0.4 | i | 5.1 | -0.142 | /
O=C(c1ccccc1[N+](=O)[O-])n1cnc2ccccc21 | / | -0.2 | i | 3.9 | 0.128 | /
Cc1nc(Nc2ccccc2)sc1-c1ccccc1 | 52.9 | -1.0 | i | 3.0 | 0.994 | /
COc1ccccc1N1CCN(c2ccc(-c3ccccc3)nn2)CC1 | -80.8 | / | i | 11.8 | 2.47* | 0.0786
NS(=O)(=O)c1cccc(NC(=O)COC(=O)CCCc2c[nH]c3ccccc23)c1 | / | -3.6 | i | 6.9 | -0.327 | /
C=C(C)CNC(=S)N1CCNC(=O)C1CC(=O)OC (stereo unspecified) | 6.9 | -1.7 | i | 1.9 | 0.0167 | /
CCOc1ccccc1N(CC(=O)N1CCOCC1)S(=O)(=O)c1ccc(SC)cc1 | -387.5 | / | i | 2.8 | -7.38* | 0.0335*
CSc1nsc(SC)c1C(=O)N1CCN(S(=O)(=O)c2ccc(C)cc2)C1C(C)C (stereo unspecified) | -210.0 | -2.5 | i | 3.8 | -3.55* | 0.0643*
O=C(COC(=O)c1cc(=O)c2ccccc2o1)Nc1ccc2ccccc2c1 | 36.4 | 1.2 | i | 4.2 | -0.312 | /
O=C(NC1CCCC1)c1sc(=S)n2c1[nH]c(=O)c1ccccc12 | / | -0.5 | i | 4.1 | -1.42 | /
O=C1NC(=O)/C(=C\c2ccc(N3CCOCC3)o2)N1 | / | 2.1 | i | 2.4 | -3.59* | ?
COc1ccc(O)c(C(=O)c2cnn(-c3ccccn3)c2)c1 | / | -0.5 | i | 5.1 | -0.166 | /
CCOC(=O)CN1C(=O)CSc2ccc(S(=O)(=O)N3CCCC3)cc21 | / | -0.2 | i | / | -0.00473 | /
N#CC1=C(SCC(=O)NC2CC2)NC(=O)C(C#N)C12CCCCC2 (stereo unspecified) | 27.3 | -2.7 | i | 5.9 | 0.542 | /
CC(C)(C)Nc1nc(NN)nc(NC(C)(C)C)n1 | / | 4.9 | i | 2.2 | -5.22* | 0.0509*
CC1CCCCC1NC(=O)/C(C#N)=C/c1ccccc1F (stereo unspecified) | 6.7 | -2.5 | i | 4.3 | -5.75* | 0.0428*
O=C(Cn1nnc(-c2ccccc2)n1)N/N=C/c1ccco1 | / | -1.4 | i | 3.7 | -11.7* | 0.0724
CC1CCCCC1NC(=O)CN1C(=O)CSc2cc(S(=O)(=O)N3CCCCCC3)ccc21 (stereo unspecified) | -77.8 | -2.3 | i | 4.4 | -4.51* | 0.0653*
CCOc1ccc(NC(=O)CC2C(=O)N(C)C(=S)N2Cc2ccc3c(c2)OCO3)cc1 (stereo unspecified) | / | 0.6 | i | 1.2 | / | /
COc1cc(CCC(O)CC(=O)CCc2ccccc2)ccc1O (stereo unspecified) | / | 1.3 | i | 2.3 | / | /
COc1ccc([C@H]2[C@H](C(=O)OC(C)(C)C)N3N=Cc4ccccc4C3C23C(=O)c2ccccc2C3=O)c(OC)c1 (stereo partly specified) | -50.0 | -0.1 | i | 1.3 | / | 0.0602*
Cc1ccc(S(=O)(=O)Nc2ccccc2C(=O)NCc2cccnc2)cc1 | / | -0.6 | i | 2.7 | 2.8* | 0.0831
COc1ccc(CN(C)C2CCCCC2)c(C)c1C | 12.9 | / | i | 1.0 | -4.04* | 0.0677*
COC(=O)C1=C(C(=O)OC)[C@@H]2N(Cc3ccccc3)c3ccccc3[C@@]23C[C@@H](C(=O)OC)N(C(=O)CC(C)C)C3=N1 | / | -0.3 | i | / | / | ?
C=CCn1c(=O)c(C(=O)Nc2ccccc2S(N)(=O)=O)c(O)c2ccccc21 | / | 0.1 | i | 2.8 | 0.000952 | /
SMILES | INS promoter inh | bCat nuc transl | HSV replic up | MT stabilize HCS | ROMK primary | ROMK hit retest
O=C1CCCC(=O)N1c1ccc(NCCOCCO)c([N+](=O)[O-])c1 | -64.3 | -0.4 | i | 1.9 | -0.084 | /
CC(C)(C)n1nc(C2CC2)cc1NC(=O)Nc1ccc(Cl)cc1 | / | -2.1 | i | / | / | 0.0782
O=C1NC(c2ccc3c(c2)OCO3)Nc2ccccc21 (stereo unspecified) | 7.1 | -1.4 | i | 21.7* | 2.23* | 0.0853
COc1ccc(Cl)cc1NS(=O)(=O)c1ccc(OC)c(OC)c1 | 50.0 | 2.7 | i | 2.8 | -3.07* | 0.075
COC(=O)C1CCN(c2cnccn2)CC1 | / | -3.6 | i | 3.1 | / | 0.0776
CC(C)CCNC(=O)NC(=O)COC(=O)C1=COCCO1 | 77.8* | -3.1 | i | 2.6 | 0.457 | 0.0788
CCn1nc(C)c(CNC(=O)c2cc(COc3ccc(F)cc3Cl)on2)c1C | / | 0.6 | i | / | / | /
Cc1nnc(SCc2c(Cl)cccc2Cl)n(N)c1=O | / | -1.8 | i | 2.5 | -2.94* | 0.0612*
Cc1cc[n+](-c2[nH]c(=O)sc2/C=N/N=C(\[O-])c2ccccc2)cc1C | / | 0.6 | ? | 6.4 | -6.57* | 0.0469*
Cc1ccc(NC(=O)C(=O)NCc2ccc(/C=N/NC(=O)c3c(C)nc4ccccn34)o2)cc1 | / | 3.2 | i | 5.2 | / | /
CC(Nc1nc(N2CCCCC2)nc2ccccc12)c1ccccc1 (stereo unspecified) | -71.4 | / | i | 3.4 | / | /
OCCC1CN(Cc2cccc3nccnc23)CCN1Cc1ccc(F)cc1 (stereo unspecified) | / | -1.0 | i | / | / | /
COc1ncccc1-c1nnn(-c2ccc(F)cc2)n1 | / | -0.6 | i | 2.4 | / | /
COCCCN1C(=O)CS/C1=N\S(=O)(=O)c1ccccc1 | / | -1.5 | i | / | / | /
O=Cc1s/c(=N\S(=O)(=O)c2ccccc2)n(CCCCl)c1Cl | / | 0.0 | i | 2.9 | -6.13* | 0.0426*
CCN(CC)S(=O)(=O)c1ccc(C(=O)OCCN2C(=O)c3cccc4c(N5CCOCC5)ccc(c34)C2=O)cc1 | 0.0 | -1.4 | ? | 3.5 | / | /
COc1ccc(-n2c(C)c([N+](=O)[O-])c3ccc(O)c(CN(C)C)c32)cc1 | 53.3 | 0.9 | / | 0.9 | / | 0.0331*
CCOc1ccccc1C1CC(=O)Nc2cc3c(cc21)OCCO3 (stereo unspecified) | 21.4 | 1.2 | i | 14.3 | 1.46 | /
O=[N+]([O-])c1ccc2c(c1)nc1n2CCN(C2CCCCC2)C1 | / | -0.1 | i | 4.4 | -5.86* | 0.0532*
Cc1c(C(=O)OCC(=O)Nc2ccc3c(c2)OCO3)cccc1[N+](=O)[O-] | 21.4 | -1.8 | i | 3.6 | -0.546 | /
CCCCOC(=O)CSC1=C(C#N)C(c2ccc3c(c2)OCO3)CC(=O)N1 (stereo unspecified) | / | -6.8 | i | 9.4 | -0.841 | /
CCOCCCNC(=O)/C(C#N)=C/c1ccc(C(=O)OC)cc1 | / | -0.9 | i | 5.5 | -2.16* | 0.0453*
Cc1ccc(N(CC(O)CN2CCCCC2)S(=O)(=O)c2ccccc2[N+](=O)[O-])cc1 (stereo unspecified) | / | 0.1 | i | 3.2 | -0.528 | /
c1ccc(-c2cc(-c3nc4ccccc4[nH]3)c3ccccc3n2)cc1 | 22.2 | 4.2 | i | 3.7 | 0.762 | /
CCOc1ccccc1NC(=O)C(NCC1(N2CCCCC2)CCCCC1)c1ccccc1 (stereo unspecified) | -128.6 | 2.0 | / | 3.1 | -3.44* | 0.0642*
CC(C)COc1ccc(C(=O)N2C(=O)c3ccc(N)cc3C2=O)cc1 | / | -0.2 | i | / | / | /
